Measurements: PubChem BioAssay AID624467 (The Scripps Research Institute Molecular Screening Center, 2012)
The campaign covered roughly 360,000 compounds. About 3,600 (1%) were called active.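 The calls were made as follows: active = activation above the mean activation of all test compounds in the run plus 3 SD (cut at about 38% in these data); inactive = the rest.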 This excerpt belongs to a sample that is enriched for actives.

Each compound was assayed against Trace amine-associated receptor 1 (Homo sapiens) (UniProt Q96RJ0) (assay: human TAAR1 agonists, primary screen, Fluo-8 calcium fluorescence, CHO RD-HGA16 cells (AID 624467)). Conditions: CHO RD-HGA16 TAAR1, Fluo-8 calcium fluorescence; at 3 µM; active compounds read high; vehicle wells 0%, saturating PEA agonist 100%.
Summary of the method: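 Test system: RD-HGA16 (CHO) cells co-expressing Gα16 and hTAAR1 / Benchmarks: DMSO vehicle as 0%, PEA at EC100 as 100% / Repeats: no replicates (n 1) / Measure: % activation from peak over basal fluorescence ratio, DMSO-to-PEA scaled / Timing: 17-24 h plating, Fluo-8 75 min 37 °C, 30 min RT / Technique: kinetic Fluo-8 calcium fluorescence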

Trace amine-associated receptor 1 (Homo sapiens), sequence (Q96RJ0 whole entry, looked up): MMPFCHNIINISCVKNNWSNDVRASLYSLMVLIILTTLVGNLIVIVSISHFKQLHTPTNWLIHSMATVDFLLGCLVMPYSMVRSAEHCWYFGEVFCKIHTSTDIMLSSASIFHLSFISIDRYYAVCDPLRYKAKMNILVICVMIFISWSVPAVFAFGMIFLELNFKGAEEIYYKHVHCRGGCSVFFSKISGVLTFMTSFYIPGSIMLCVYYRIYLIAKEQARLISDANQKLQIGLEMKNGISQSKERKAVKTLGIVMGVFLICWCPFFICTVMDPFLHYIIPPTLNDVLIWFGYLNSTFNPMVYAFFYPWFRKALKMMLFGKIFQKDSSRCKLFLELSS

Compound	activation
O=C(CCCN=C1NS(=O)(=O)c2ccccc21)OCC(=O)c1ccc(F)c(F)c1	86.8% (active)
Cc1ccccc1S(=O)(=O)Cc1ccc(C(=O)NCCN2CCCCC2C)o1 (stereo unspecified)	8.73% (inactive)
O=[N+]([O-])c1cc(Cl)cc(/C=N/NC(=S)Nc2cc(S(=O)(=O)N3CCOCC3)ccc2Cl)c1O	0.47% (inactive)
CCC(c1nnnn1Cc1ccco1)N(CCc1ccccc1)Cc1cc2ccc(OC)cc2[nH]c1=O (stereo unspecified)	100% (active)
O=C(CC1NCCc2ccccc21)Nc1cccc(Cl)c1 (stereo unspecified)	9.23% (inactive)
CC(Oc1ccc(Cl)cc1)C(=O)OCC(=O)Nc1ncc(Cl)cc1Cl (stereo unspecified)	74.1% (active)
O=C(NCCCN1CCOCC1)c1cn(-c2ccccc2)nc1-c1ccc(F)cc1	3.53% (inactive)
CCCc1nnc(SCC(=O)N2C(C)CCCC2C)n1CC (stereo unspecified)	7.54% (inactive)
O=C1C2(c3ccccc3)CN(CCCO)CC1(c1ccccc1)CN(CCCO)C2	2.41% (inactive)
COc1ccc(C(CNC(=O)c2cccc(S(=O)(=O)Nc3ccc(Br)cc3)c2)N(C)C)cc1 (stereo unspecified)	40.2% (active)
CC(C)(C)n1nc(C2CC2)c(Br)c1NC(=O)c1ccccc1F	-2.19% (inactive)
CC(C)[C@H](NC(=O)N1CCn2c1nc1ccccc12)C(=O)NC1CC1	1.88% (inactive)
CC(C)c1ccc(S(=O)(=O)NC2CCCC2)cc1	1.12% (inactive)
Cc1cccc(N(CC(=O)N2CCOCC2)S(C)(=O)=O)c1	0.3% (inactive)
CC(=O)NC1C(Oc2ccc(C)cc2)OC2COC(c3ccco3)OC2C1O (stereo unspecified)	1.22% (inactive)
COc1ccc(CCNCc2c(-c3ccccc3)n(C)c3ccccc23)cc1	37.6% (active)
COc1ccc(CCNC(=O)C(=O)NCC2OCCN2S(=O)(=O)c2cccs2)cc1OC (stereo unspecified)	1.17% (inactive)
NC(=O)c1cc(-c2cccnc2)nc2ccc(Br)cc12	0.6% (inactive)
CCCCn1c(-c2cccc(C)c2)nc2cc3[nH]c(=O)c(C(C)C)nc3cc21	14.7% (inactive)
COc1cc(S(=O)(=O)N2CCN=C2c2ccccc2)ccc1Cl	-0.47% (inactive)
COC(=O)[C@]12C[C@H](CC(=O)NCc3ccccc3)C(=O)N(CCC3=CCCCC3)C1=C[C@H](C(C)(C)C)O[C@@H]2C	-2.08% (inactive)
CC(=O)c1ccc(S(=O)(=O)NCC2CCN(C(=O)C(=O)c3cccs3)CC2)cc1	6.58% (inactive)
Nc1nc2c(ncn2[C@@H]2O[C@H](C(=O)N[C@@H](Cc3ccccc3)C(=O)NCc3ccccc3)[C@@H](O)[C@H]2O)c(=O)[nH]1	5.02% (inactive)

Compound	activation
OC(CCl)CCl	4.28% (inactive)
OC(CNCCc1ccc(Cl)cc1Cl)COc1ccccc1 (stereo unspecified)	86% (active)
Cc1c([N+](=O)[O-])c(N)nn1C	2.61% (inactive)
CCOc1ccc(Cn2c(SCCCCC#N)nc3c2c(=O)n(C)c(=O)n3C)cc1OCC	17.1% (inactive)
Cc1c(C(=O)NCc2ccc(C#N)cc2)sc(=O)n1Cc1ccc(C(=O)N(C)C)cc1	2.3% (inactive)
Cc1cc(C)c(S(=O)(=O)N2CCC(C(=O)OCc3c(C)noc3C)CC2)c(C)c1	5.51% (inactive)
O=C(O)C1CCN(S(=O)(=O)N2CCOCC2)CC1	7.75% (inactive)
COc1ccc(-c2cc(C(F)(F)F)nc(SCCC(=O)NCc3ccco3)n2)cc1	0.17% (inactive)
COc1ccc2[nH]c(=O)c(CN(Cc3nnnn3CCc3ccccc3)CC3CCCO3)cc2c1 (stereo unspecified)	11.8% (inactive)
Cc1ccc(Sc2cc(N3CCOCC3)nc(-c3ccccc3)n2)cc1	48.2% (active)
CCCCCCCCCCOC(=O)Cn1c(COc2ccc(C)cc2)[n+](C)c2ccccc21	74.1% (active)
CC1CCN(C(=O)c2ncn3c2C(=O)N[C@@H](C)C3)CC1	0.53% (inactive)
CC(NC(=O)C(=O)NN=C1CCC(C(C)(C)C)CC1)c1ccccc1 (stereo unspecified)	-1.32% (inactive)
COc1cccc(CNc2nc(NCc3cccs3)nc3ccsc23)c1	39% (active)
COc1cc(OC)cc(C(=O)NC(C(=O)N2CCC2)C(C)C)c1 (stereo unspecified)	0.84% (inactive)
COC(=O)C1=C(C)N(Cc2ccc(C(F)(F)F)cc2)C(=NCc2ccccc2)NC1c1ccccc1C(F)(F)F (stereo unspecified)	5.43% (inactive)
Cn1c(=O)c2c(nc(SCCNS(=O)(=O)c3ccccc3)n2C)n(C)c1=O	1.23% (inactive)
COC(=O)c1cc2c(c3c4ccccc4n(S(=O)(=O)c4cccc(C)c4)c13)C(=O)N(Cc1ccccc1)C2	3.11% (inactive)
CCCCNS(=O)(=O)CCNCc1ccccc1OC	-1.08% (inactive)
O=C(/C=C/c1ccc(F)cc1)NC(=S)NNC(=O)c1cccnc1	39.6% (active)
COc1ccccc1N1CC(C(=O)Nc2ccc(S(=O)(=O)N3CCOCC3)cc2)CC1=O (stereo unspecified)	1.9% (inactive)
COc1ccc(-c2ccc3c(n2)CCCN3S(=O)(=O)c2ccc(C)cc2)cc1	1.61% (inactive)
COC(=O)c1ccc(CN2C(=O)[C@]3(OCCC=C[C@H]3C)c3c(Br)cccc32)cc1	2.59% (inactive)

Compound	activation
Cc1ccc(O)c(-c2cc(C(=O)NCc3ccccc3)[nH]n2)c1	8.4% (inactive)
CCn1cc(CN2CCC(C(=O)Nc3cccc(-c4cccc(Cl)c4)c3)CC2)c(C)n1	19.7% (inactive)
O=C1NC[C@@H](c2ccccc2)OC(=O)[C@H](Cc2ccc(F)cc2)CC/C=C/C[C@H]1CC(=O)N(CCO)Cc1ccccc1	42.6% (active)
S=C(NCCc1ccccc1)N1CCn2cccc2C1c1ccncc1 (stereo unspecified)	96.1% (active)
O=C1CC(c2ccccc2)C(c2ccccc2)=NN1 (stereo unspecified)	2.78% (inactive)
O=c1c2cc(Br)ccc2nc(-c2cccc(Cl)c2)n1O	51.9% (active)
CC(=O)NC1=NN(C(C)=O)C(C)(c2ccc(Cl)s2)S1 (stereo unspecified)	5.71% (inactive)
CC1CCN(C(=O)CCNC(=O)c2ccccc2)CC1	1.29% (inactive)
C[C@H](CO)N1C[C@H](C)[C@@H](CN(C)C(=O)Nc2ccccc2F)OCc2cn(nn2)CCCC1=O	0.9% (inactive)
CC(C)C[C@H](NC(=O)CC1CCCC1)C(=O)N1CCC[C@H]1C(=O)NCc1ccccc1	1.37% (inactive)
Cc1ccc(NC(=O)CC2C(=O)N(Cc3ccccc3)C(=S)N2NC(=O)c2cccc(F)c2)c(C)c1 (stereo unspecified)	9.32% (inactive)
CCO[C@H]1OC(C(=O)N2CCOCC2)=C[C@@H](c2ccc3c(c2)OCO3)[C@@H]1CCCO	5.53% (inactive)
COc1ccc(C)cc1NC(=S)N1CCOCC1	0.86% (inactive)
COc1cccc(CC(=O)N2CCN(C(=O)C(=O)c3cccc(C(F)(F)F)c3)CC2)c1	-0.34% (inactive)
N#Cc1ccc(-c2nc3cc(C#N)c(C#N)cc3nc2-c2ccccc2)cc1C#N	2.52% (inactive)
Cn1nc(C(F)(F)F)c(C(=O)Nc2cccc(C(F)(F)F)c2)c1SCc1ccc(Cl)cc1	11% (inactive)
O=C(N[C@H](C(=O)N1CCC[C@H]1C(=O)NCCc1ccccc1Cl)c1ccccc1)c1ccccc1	57.5% (active)
c1ccc2c(NC3C4CC5CC(C4)CC3C5)nc(N3CCOCC3)nc2c1 (stereo unspecified)	28.9% (inactive)
Cc1ccc(CNC(=O)Nc2nnc([C@H]3C[C@H](O)[C@@H](CO)O3)s2)cc1	0.94% (inactive)
CCCOc1ccc(N2C(=O)CC(N(CCc3ccc(S(N)(=O)=O)cc3)C(C)=O)C2=O)cc1 (stereo unspecified)	1.5% (inactive)
O=C(COC(=O)c1ccc(F)cc1)NCC1COc2ccccc2O1 (stereo unspecified)	0.46% (inactive)
CCCCc1c(-c2ccc(Cl)cc2)ncn1CCc1ccccc1OC	54.2% (active)
COc1cccc(CNc2nc(NCc3ccccc3OC)nc3ccsc23)c1	3.04% (inactive)

Compound	activation
O=C(OCCN=C1NS(=O)(=O)c2ccccc21)c1cccc([N+](=O)[O-])c1	0.99% (inactive)
COc1ccc(CNC(=O)COC(=O)C(CCSC)N2C(=O)c3ccccc3C2=O)cc1 (stereo unspecified)	9.85% (inactive)
COc1ccc(CNC(=O)COC(=O)C2=Cc3ccccc3OC2)cc1	43.4% (active)
CC1CCN(c2c(NCc3ccc(C(=O)NCc4ccccc4)cc3)c(=O)c2=O)CC1	0.05% (inactive)
O=C(C(=O)N1CCC(CNC(=O)c2cccnc2Cl)CC1)c1cccs1	1.11% (inactive)
C[C@H](O)[C@@H]1C(=O)N2CCc3c([nH]c4c(-c5ccc6c(c5)OCO6)cccc34)[C@@H]2C[C@@H]1N(C)C(=O)c1ccco1	14.6% (inactive)
O=C(Cn1nnc(-c2ccccc2)n1)N/N=C/c1ccc(-c2ccc(Cl)cc2)o1	-0.07% (inactive)
COC(=O)c1ccc2nc(-c3ccc(OC)c(OC)c3)c(Cc3ccccc3)n2c1	-2.01% (inactive)
CCN(CC)Cc1nc2sc(C)c(C)c2c(=O)[nH]1	7.06% (inactive)
O=C(Cn1nc(C(=O)O)c2ccccc2c1=O)Nc1ccc(F)cc1	6.51% (inactive)
CS(=O)(=O)N(CC(=O)N1CCc2ccccc2C1)c1ccc(Br)cc1	2.37% (inactive)
CCOC(=O)C1CCN(S(=O)(=O)c2ccc3c(c2)N(C(C)=O)CCO3)CC1	-0.05% (inactive)
Cc1cccc(C)c1NC(=O)N1CC(C)OC(C)C1 (stereo unspecified)	41.9% (active)
Cc1cc(C)c([N+](=O)[O-])cc1-c1ccc(/C=N/NC(=O)c2nonc2N)o1	41% (active)
CCn1nccc1C(=O)Nc1ccc(S(=O)(=O)NC23CC4CC(CC(C4)C2)C3)cc1	42.5% (active)
COc1cc(/C=N\NC(=O)c2nonc2N)c(OC)cc1Br	1.69% (inactive)
CCC(=O)Nc1nnc(S(=O)(=O)N2CCCc3ccccc32)s1	0.28% (inactive)
NC(=O)c1ncn([C@@H]2O[C@H](C(=O)O)[C@@H](O)[C@H]2O)n1	1.97% (inactive)
O=C(NCC1CCN(Cc2ccccc2Cl)CC1)Nc1cccc(Cl)c1	2.1% (inactive)
CC(C)(C)n1ncc2c(=O)n(Cc3c(Cl)cccc3Br)cnc21	38.2% (active)
O=C(CC(O)(C(F)(F)F)C(F)(F)F)Nc1ccc(Cl)c(Cl)c1	12.3% (inactive)
NC(N)=N/N=C/c1ccc(OCc2ccc(Cl)cc2Cl)cc1	84.3% (active)
